The test system of series [1] is Candida albicans. The experiment in a line: Antibacterial activity against ampicillin/cefotaxime/tetracycline/ceftriaxone/fosfomycin-resistant Candida albicans 181210169-1 assessed as inhibition of fungal growth measured after 16 to 20 hrs by two-fold serial microbroth dilution method. The series is classed as functional, organism-based. Particulars: time 16-20 hrs. The essentials:
(§1)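 Broth microdilution MIC in LB and M9 medium. Inoculum adjusted to about 5 × 10⁵ cells/ml. Compound serially diluted twofold. Plates covered and incubated at 37 °C with shaking. OD600 read; MIC taken as the lowest concentration giving no growth after 16–20 h.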
Background: Broth dilution looks for growth in wells or tubes with falling amounts of substance.

The subject of series [2] is Pseudomonas aeruginosa. Description: Antibacterial activity against ampicillin/cefotaxime-resistant Pseudomonas aeruginosa ATCC 27853 assessed as inhibition of bacterial growth measured after 16 to 20 hrs by two-fold serial microbroth dilution method. The series is classed as functional, organism-based. As to conditions: time 16-20 hrs. The essentials:
as §1

The subject of series [3] is Hafnia alvei. The experiment in a line: Antibacterial activity against Ampicillin resistant Hafnia alvei O31 assessed as inhibition of bacterial growth measured after 16 to 20 hrs by two-fold serial microbroth dilution method. Particulars: time 16-20 hrs. The series is classed as functional, organism-based. The essentials: as §1
Series [4] concerns Bacillus subtilis. Description: Antibacterial activity against Bacillus subtilis 3HM assessed as inhibition of bacterial growth measured after 16 to 20 hrs by two-fold serial microbroth dilution method. In kind it is functional, organism-based. As to conditions: time 16-20 hrs. Put shortly: (§2)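 Broth microdilution in LB and M9 medium. Inoculum adjusted to about 5 × 10⁵ cells/ml. Compound diluted twofold serially in microplate wells, then plates covered and incubated at 37 °C with shaking. Growth read as OD600. MIC taken as the lowest concentration giving no growth after 16–20 h.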

In series [5] the test system is Klebsiella oxytoca. The experiment in a line: Antibacterial activity against Klebsiella oxytoca R48 assessed as inhibition of bacterial growth measured after 16 to 20 hrs by two-fold serial microbroth dilution method. The series is classed as functional, organism-based. Particulars: time 16-20 hrs. The essentials: as §2
Series [6] has as its system Staphylococcus aureus. Description: Antibacterial activity against Fosfomycin resistant Staphylococcus aureus ATCC USA 206 assessed as inhibition of bacterial growth measured after 16 to 20 hrs by two-fold serial microbroth dilution method. In kind it is functional, organism-based. Particulars: time 16-20 hrs. The essentials: as §1
Series [7] has as its system Proteus sp. The experiment in a line: Antibacterial activity against ampicillin/cefotaxime/tetracycline/ceftriaxone/fosfomycin-resistant Proteus sp. O14 assessed as inhibition of bacterial growth measured after 16 to 20 hrs by two-fold serial microbroth dilution method. The series is classed as functional, organism-based. As to conditions: time 16-20 hrs. Put shortly: as §1

Series [8] concerns Klebsiella pneumoniae. Description: Antibacterial activity against ampicillin/fosfomycin-resistant Klebsiella pneumonia 181210171-2 assessed as inhibition of bacterial growth measured after 16 to 20 hrs by two-fold serial microbroth dilution method. Particulars: time 16-20 hrs. In kind it is functional, organism-based. Put shortly:
as §1

The subject of series [9] is Escherichia coli. The experiment in a line: Antibacterial activity against ampicillin/cefotaxime/tetracycline/ceftriaxone-resistant Escherichia coli mx7 assessed as inhibition of bacterial growth measured after 16 to 20 hrs by two-fold serial microbroth dilution method. In kind it is functional, organism-based. As to conditions: time 16-20 hrs. The essentials:
as §1

Series [10] relates to Klebsiella aerogenes. Description: Antibacterial activity against Enterobacter aerogenes R41 assessed as inhibition of bacterial growth measured after 16 to 20 hrs by two-fold serial microbroth dilution method. Particulars: time 16-20 hrs. The series is classed as functional, organism-based. The essentials: as §2
The subject of series [11] is Citrobacter koseri. Description: Antibacterial activity against Citrobacter koseri R38 assessed as inhibition of bacterial growth measured after 16 to 20 hrs by two-fold serial microbroth dilution method. Particulars: time 16-20 hrs. In kind it is functional, organism-based. The essentials:
as §2

Series [12] relates to Aeromonas. The experiment in a line: Antibacterial activity against Aeromonas sp. O9 assessed as inhibition of bacterial growth measured after 16 to 20 hrs by two-fold serial microbroth dilution method. In kind it is functional, organism-based. Particulars: time 16-20 hrs. The essentials:
as §2

The subject of series [13] is Proteus vulgaris. Description: Antibacterial activity against Proteus vulgaris O41 assessed as inhibition of bacterial growth measured after 16 to 20 hrs by two-fold serial microbroth dilution method. Particulars: time 16-20 hrs. In kind it is functional, organism-based. The essentials:
as §2

For series [14], the system named is Escherichia coli. Description: Antibacterial activity against Escherichia coli assessed as inhibition of bacterial growth measured after 16 to 20 hrs by two-fold serial microbroth dilution method. Particulars: time 16-20 hrs. The series is classed as functional. The essentials:
as §2

Series [15] concerns Enterobacter cloacae. The experiment in a line: Antibacterial activity against ampicillin/cefotaxime/tetracycline/ceftriaxone-resistant Enterobacter cloacae O3 assessed as inhibition of bacterial growth measured after 16 to 20 hrs by two-fold serial microbroth dilution method. As to conditions: time 16-20 hrs. The series is classed as functional, organism-based. The essentials: as §1

Series [16] concerns HEK293. The experiment in a line: Induction of cell cycle arrest in human HEK293 cells assessed as increase in accumulation of cells at G2/M phase at 14.9 uM after 24 hrs by propidium iodide staining based flow cytometry. As to conditions: hek293, 24 h. The essentials: (§3)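 HEK293 cells exposed to compound or vehicle (0.1% DMSO), then harvested by centrifugation (400 × g, 5 min). Fixed/permeabilized in ice-cold 70% ethanol for 24 h at −20 °C, PBS-washed twice, treated with RNase A (0.5 mg/ml) for 5 min at room temperature, then PI (50 µg/ml) for 30 min. DNA content measured by flow cytometry on a linear scale. At least duplicate runs; mean ± S.E.M.; Wilcoxon test versus vehicle.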
(In general: In flow cytometry, cells or beads pass a laser one at a time.)

The nature of series [17]: Cytotoxicity against human HEK293 cells assessed as reduction in cell viability measured after 28 hrs by PrestoBlue reagent based fluorescence analysis. Put shortly: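 HEK293 cells seeded at 25*10³ per well in DMEM with 10% FBS, 2 mM L-Glu and 50 µg/ml gentamicin. Cells held 24 h at 37 °C, 5% CO2 before compound was added (final DMSO 0.1%), then incubated 28 h. Viability read by PrestoBlue fluorescence at 590 nm, expressed relative to 0.1% DMSO control (100%). CC50 derived by curve fitting.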

For series [18], the system named is Morganella morganii. Description: Antibacterial activity against Morganella morganii R36 assessed as inhibition of bacterial growth measured after 16 to 20 hrs by two-fold serial microbroth dilution method. The series is classed as functional, organism-based. As to conditions: time 16-20 hrs. The essentials: as §2
The subject of series [19] is HEK293. Description: Induction of cell cycle arrest in human HEK293 cells assessed as increase in accumulation of apoptotic cells at sub G1 phase at 14.9 uM after 24 hrs by propidium iodide staining based flow cytometry. As to conditions: hek293, 24 h. Put shortly: as §3
Series [20] deals with Enterobacter. Description: Antibacterial activity against Enterobacter sp. O54 assessed as inhibition of bacterial growth measured after 16 to 20 hrs by two-fold serial microbroth dilution method. In kind it is functional, organism-based. As to conditions: time 16-20 hrs. The essentials:
as §2

Series [21] has as its system Pseudomonas aeruginosa. The experiment in a line: Antibacterial activity against Pseudomonas aeruginosa R42 assessed as inhibition of bacterial growth measured after 16 to 20 hrs by two-fold serial microbroth dilution method. In kind it is functional, organism-based. As to conditions: time 16-20 hrs. Put shortly: as §2
Series [22] relates to HEK293. Description: Induction of cell cycle arrest in human HEK293 cells assessed as decrease in accumulation of cells at G1 phase at 14.9 uM measured after 24 hrs by propidium iodide staining based flow cytometry. As to conditions: hek293, 24 h. The essentials:
as §3

The test system of series [23] is Escherichia coli. Description: Antibacterial activity against Escherichia coli ATCC25922 assessed as inhibition of bacterial growth measured after 16 to 20 hrs by two-fold serial microbroth dilution method. As to conditions: ATCC 25922, time 16-20 hrs. In kind it is functional, organism-based. Put shortly:
as §2

Series [24] relates to HEK293. Description: Induction of cell cycle arrest in human HEK293 cells assessed as increase in accumulation of cells at S phase at 71 uM after 24 hrs by propidium iodide staining based flow cytometry. Particulars: hek293, 24 h. Put shortly:
(§4)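 Cell-cycle profiling of HEK293 cells treated with compound or vehicle (0.1% DMSO). Cells harvested (400 × g, 5 min) and fixed in ice-cold 70% ethanol for 24 h at −20 °C. Washed in PBS, treated with RNase A (0.5 mg/ml, 5 min, room temperature), then stained with propidium iodide (50 µg/ml, 30 min). DNA content read by flow cytometry on a linear scale. At least duplicate; mean ± S.E.M.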

A short description of series [25]: Selectivity index, ratio of CC50 for human HEK293 cells to MIC for antibacterial activity against Escherichia coli. The series is classed as toxicity. As to conditions: read-out: Selectivity Index.
Series [26] concerns HEK293. The experiment in a line: Induction of cell cycle arrest in human HEK293 cells assessed as increase in accumulation of apoptotic cells at sub G1 phase at 71 uM measured after 48 hrs by propidium iodide staining based flow cytometry. Particulars: hek293, 48 h. The essentials: as §4

Molecules are shown by their SMILES. ≈ marks a conversion by molar mass, not a printed value. Calls of active or inactive are those of the source. The rule behind the calls is not given here.

On to `COc1c2c(cc3c1C(CC(=O)/C=C/C1=C(C)CCCC1(C)C)[N+](C)(C)CC3)OCO2.[I-]` (stereo unspecified), for which the result in [1], in series [3], in series [4], in series [5], in series [6] and in series [8] was Active. Moreover, the result in [9], in series [10], in [12], in series [15], in [18] and in series [21] was Active. In addition, the result in series [23] was Active. Also, the outcome in series [2], in series [7], in series [11], in [13] and in [20] was inactive. The MIC (commonly the lowest concentration found to suppress growth) in [14] was 22.6 µM. In addition, the Activity entry in series [16], in [19] and in [22] was “Toxic” each time. The CC50 (commonly the concentration that lowers cell viability or growth by half) at 28 h in [17] was determined as 14.9 µM.
In the case of `CCn1c(O)c(C(=O)CC2c3c(cc4c(c3OC)OCO4)CCN2C)c(=O)n(CC)c1=S` (stereo unspecified), the result in [1], in series [2], in series [3], in [5], in [7] and in [8] was inactive. The outcome in series [9], in series [10], in [11], in [12], in series [13] and in [15] was inactive. Moreover, the outcome in series [18], in [20], in [21] and in series [23] was inactive. The Activity entry in series [24] and in series [26] was “Toxic” each time. The selectivity ratio in series [25] was determined as 5.5. The outcome in series [4] and in series [6] was Active. For the same molecule, the MIC in series [14] turned out to be 13.5 µM (≈ 6.23 µg/mL). Further, the CC50 at 28 h in [17] came out at 71 µM.

The values are drawn from ChEMBL document CHEMBL4819096, “Antibacterial activity of noscapine analogs” (Bioorg Med Chem Lett, 2021).
